Results on 12 compounds are retold here after ChEMBL document CHEMBL4002632, “Development of gallic acid formazans as novel enoyl acyl carrier protein reductase inhibitors for the treatment of tuberculosis” (Bioorg Med Chem Lett, 2017).

The subject of data set [1] is Mycobacterium tuberculosis. Briefly: Antimycobacterial activity against Mycobacterium tuberculosis H37Rv ATCC 27294 by agar dilution method. The data set is classed as functional. The method in brief: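 Growth of M. tuberculosis H37Rv (ATCC27294) on agar dilution. Compounds at 50 to 0.78 μg/ml in duplicate. MIC taken as the lowest concentration giving complete growth inhibition. Isoniazid, ethambutol and ofloxacin served as references.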
For orientation: In agar dilution, organisms are placed on agar that contains the substance at set levels.

The test system of another data set is Staphylococcus aureus. Kind of data set: Antibacterial activity against Staphylococcus aureus at 50 to 100 ug/ml by cup plate agar diffusion method. The data set is classed as functional. The method in brief:
(§1)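 Tested at 50 and 100 μg/ml by cup-plate agar diffusion against E. coli, P. aeruginosa, S. aureus and B. subtilis.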

The nature of data set [2]: Inhibition of Mycobacterium tuberculosis His6-tagged InhA expressed in Escherichia coli BL21 (DE3) assessed as decrease in NADH oxidation to NAD+ using 2-trans-decenoyl-CoA as substrate preincubated for 2 hrs followed by substrate and NADH addition measured for 1 min by spectrophotometric method. The method in brief: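 Recombinant MTB InhA purified from E. coli. NADH oxidation during DD-CoA reduction read spectrophotometrically, with fixed non-saturating NADH and DD-CoA in 1% DMSO. IC50, the concentration halving enzyme velocity, determined for compounds giving over 50% inhibition at 10 μM.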

A short description of data set [3]: Cytotoxicity against mouse RAW264.7 cells assessed as growth inhibition at 100 uM after 72 hrs by MTT assay relative to control. The data set is classed as cell-based. The conditions noted are these: read-out: GI. A digest of the protocol:
(§2)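 RAW 264.7 mouse macrophage line exposed to compound at 100 and 50 μM for 72 h. Viability by MTT conversion to formazan. Reported as per cent inhibition.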

In data set [4] the test system is Mycobacterium tuberculosis. Briefly: Antimycobacterial activity against Mycobacterium tuberculosis H37Rv-GFP infected in mouse RAW264.7 cells after 5 days by confocal microscopic method. The conditions noted are these: RAW264.7, 120 h. In kind it is functional, cell-based. The method in brief: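 Intracellular M. tuberculosis in mouse macrophages. After initial screening at 0.1, 1 and 10 µg/ml, six doses between 0.1 and 1.0 µg/ml were tested to derive IC50.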

The test system of a further data set is Pseudomonas aeruginosa. Briefly: Antibacterial activity against Pseudomonas aeruginosa at 50 to 100 ug/ml by cup plate agar diffusion method. The data set is classed as functional. A digest of the protocol:
as §1
On the technique in general: Agar diffusion results depend on both activity and mobility in agar.

The next data set deals with Bacillus subtilis. Briefly: Antibacterial activity against Bacillus subtilis at 50 to 100 ug/ml by cup plate agar diffusion method. The data set is classed as functional. The method in brief: as §1
The test system of data set [5] is Mycobacterium tuberculosis. Briefly: Antimycobacterial activity against Mycobacterium tuberculosis H37Rv-GFP infected in mouse RAW264.7 cells assessed as growth inhibition at 1 ug/ml after 5 days by confocal microscopic method. In kind it is functional, cell-based. A digest of the protocol:
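Intracellular M. tuberculosis in mouse macrophages. Initial screen at 0.1, 1 and 10 µg/ml.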

The nature of data set [6]: Cytotoxicity against mouse RAW264.7 cells assessed as growth inhibition at 50 uM after 72 hrs by MTT assay relative to control. The data set is classed as cell-based. The note with it: read-out: GI. A digest of the protocol:
as §2

Another data set concerns Escherichia coli. Kind of data set: Antibacterial activity against Escherichia coli at 50 to 100 ug/ml by cup plate agar diffusion method. The data set is classed as functional. A digest of the protocol: as §1
Data set [7] relates to Mycobacterium tuberculosis. Kind of data set: Inhibition of Mycobacterium tuberculosis His6-tagged InhA expressed in Escherichia coli BL21 (DE3) assessed as decrease in NADH oxidation to NAD+ at 10 uM using 2-trans-decenoyl-CoA as substrate preincubated for 2 hrs followed by substrate and NADH addition measured for 1 min by spectrophotometric method relative to control. The method in brief:
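Recombinant MTB InhA expressed in E. coli and purified. DD-CoA reduction followed spectrophotometrically as NADH oxidation to NAD+. Fixed non-saturating NADH and DD-CoA, 1% DMSO. Compound at 10 μM; per cent inhibition relative to a no-inhibitor control, which set the maximal rate.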

Data set [8] deals with Mycobacterium tuberculosis. Kind of data set: Stabilization of Mycobacterium tuberculosis InhA assessed as change in melting temperature by sypro orange dye-based differential scanning fluorimetry. The method in brief: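 Differential scanning fluorimetry of InhA with ligand versus native protein. Heated from 25 °C to 95 °C in 0.1 °C steps with SYPRO Orange. Tm shift taken relative to native protein.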
(In DSF a fluorescence change marks the thermal transition of the protein.)

Converted amounts (≈) assume the structure as drawn. The source made the active and inactive calls.

A word on the MIC: it is the smallest concentration in the dilution series that meets the test's criterion for growth inhibition. In [1], `CC[C@@H](CO)NCCN[C@@H](CC)CO` [ETHAMBUTOL] came in with a minimal inhibitory concentration (MIC) of 7.64 µM (≈ 1.56 µg/mL).

Compound `NNC(=O)c1ccncc1` [ISONIAZID] returned an MIC in data set [1] of 0.72 µM (≈ 0.0987 µg/mL).

A word on the IC50: it is the concentration that gives 50% inhibition. With `O=C(N/N=C(/N=N/c1ccc(F)cc1)c1ccccc1)c1cc(O)c(O)c(O)c1`, the result with Staphylococcus aureus, with Pseudomonas aeruginosa, in the data set with Bacillus subtilis and with Escherichia coli was inactive. For the same compound, the concentration for half-maximal inhibition (IC50) in [2] was 3.42 µM; in data set [4], 0.62 µg/mL (≈ 1.57 µM). For the same compound, the inhibition at 72 h, 100 µM in [3] stood at 23.7%. This compound also returned an MIC in data set [1] of 1.98 µM (≈ 0.78 µg/mL). In addition, the “growth inhibition (GI)” value in data set [5] is “Active”. For the same compound, the inhibition at 72 h, 50 µM in data set [6] is 11.8%. In addition, the inhibition in [7] came to 87.1%.

Regarding `Cc1ccccc1/N=N/C(=N/NC(=O)c1cc(O)c(O)c(O)c1)c1ccccc1`, the outcome in the data set on Staphylococcus aureus, in the data set on Pseudomonas aeruginosa, in the data set on Bacillus subtilis and with Escherichia coli was inactive. Also, the IC50 in [2] turned out to be 3.32 µM. The inhibition at 72 h, 100 µM in [3] came to 41.5%. Further, the lowest concentration to inhibit growth in data set [1] (MIC) was 15.4 µM (≈ 6.01 µg/mL). The inhibition at 72 h, 50 µM in [6] is 32.7%. In addition, in data set [7], the inhibition came to 81.4%.

For the compound `COc1ccccc1/N=N/C(=N/NC(=O)c1cc(O)c(O)c(O)c1)c1ccccc1`, the outcome in the data set with Staphylococcus aureus, with Pseudomonas aeruginosa, in the data set on Bacillus subtilis and in the data set on Escherichia coli was inactive. For the same compound, the IC50 in data set [2] stood at 6.66 µM. The inhibition at 72 h, 100 µM in [3] turned out to be 52.7%. The compound further returned an MIC in [1] of 4 µM (≈ 1.63 µg/mL). For the same compound, the inhibition at 72 h, 50 µM in data set [6] came to 46.5%. The inhibition in [7] came out at 71.7%.

In the case of `O=C(N/N=C(/N=N/c1ccc([N+](=O)[O-])cc1)c1ccccc1)c1cc(O)c(O)c(O)c1`, the outcome in the data set with Staphylococcus aureus, in the data set with Pseudomonas aeruginosa, with Bacillus subtilis and in the data set with Escherichia coli was inactive. Besides, the IC50 in [2] turned out to be 8.16 µM. The inhibition at 72 h, 100 µM in data set [3] amounted to 34.6%. For the same compound, the MIC in [1] is 7.42 µM (≈ 3.13 µg/mL). The inhibition at 72 h, 50 µM in [6] is 11.1%. Moreover, in [7], the inhibition was 57.1%.

`O=C(N/N=C(/N=N/c1ccccc1Cl)c1ccccc1)c1cc(O)c(O)c(O)c1`: the outcome in the data set with Staphylococcus aureus, in the data set on Pseudomonas aeruginosa, in the data set on Bacillus subtilis and with Escherichia coli was inactive. Also, the half-maximal inhibitory concentration (IC50) in data set [2] was determined as 9.16 µM. In addition, in data set [3], the inhibition at 72 h, 100 µM is 32.6%. The compound further came in with an MIC in data set [1] of 15.2 µM (≈ 6.25 µg/mL). For the same compound, the inhibition at 72 h, 50 µM in [6] is 24.5%. In addition, the inhibition in [7] turned out to be 57.1%.

`CC1COc2c(N3CCN(C)CC3)c(F)cc3c(=O)c(C(=O)O)cn1c23` (stereo not given) [OFLOXACIN]: it took 2.16 µM (≈ 0.781 µg/mL) to inhibit growth in data set [1] (MIC).

Regarding `O=C(N/N=C(/N=N/c1ccccc1)c1ccccc1)c1cc(O)c(O)c(O)c1`, the outcome in the data set with Staphylococcus aureus, in the data set on Pseudomonas aeruginosa, in the data set on Bacillus subtilis and in the data set with Escherichia coli was inactive. Further, the inhibition at 72 h, 100 µM in data set [3] stood at 41.4%. In [1], this compound registered an MIC of 38.1 µM (≈ 14.3 µg/mL). Besides, in data set [6], the inhibition at 72 h, 50 µM was determined as 13.6%. Further, the inhibition in data set [7] worked out at 42.2%.

Take `COc1ccc(/N=N/C(=N/NC(=O)c2cc(O)c(O)c(O)c2)c2ccccc2)cc1`: the result with Staphylococcus aureus, in the data set with Pseudomonas aeruginosa, with Bacillus subtilis and with Escherichia coli was inactive. Also, the 50% inhibitory concentration (IC50) in data set [2] amounted to 5.79 µM; in data set [4], 0.56 µg/mL (≈ 1.38 µM). Further, the inhibition at 72 h, 100 µM in data set [3] amounted to 15%. Also, the minimum inhibitory concentration (MIC) in data set [1] is 1.92 µM (≈ 0.781 µg/mL). In addition, the “growth inhibition (GI)” value in data set [5] was “Active”. In addition, the inhibition at 72 h, 50 µM in data set [6] stood at 4.51%. Also, the inhibition in data set [7] was found to be 69.3%.

With `O=C(N/N=C(/N=N/c1ccccc1[N+](=O)[O-])c1ccccc1)c1cc(O)c(O)c(O)c1`, the outcome in the data set on Staphylococcus aureus, in the data set with Pseudomonas aeruginosa, with Bacillus subtilis and in the data set with Escherichia coli was inactive. Also, in [2], the concentration for half-maximal inhibition (IC50) was found to be 8.46 µM. Also, in [3], the inhibition at 72 h, 100 µM was 5.43%. The compound further yielded an MIC in [1] of 14.8 µM (≈ 6.26 µg/mL). For the same compound, the inhibition at 72 h, 50 µM in data set [6] is 2.11%. In addition, in [7], the inhibition turned out to be 62.3%.

In general, ΔTm refers to the shift of the melting midpoint relative to a reference. Turning to `O=C(N/N=C(/N=N/c1ccc(Cl)cc1Cl)c1ccccc1)c1cc(O)c(O)c(O)c1`, the result with Staphylococcus aureus, with Pseudomonas aeruginosa, with Bacillus subtilis and in the data set with Escherichia coli was inactive. The values for the half-maximal inhibitory concentration (IC50) in data set [2] and in data set [4] were 5.22 µM and 0.35 µg/mL (≈ 0.786 µM), respectively. Further, in data set [3], the inhibition at 72 h, 100 µM was 21.5%. Moreover, the ΔTm in data set [8] came to 2.8 °C. 1.75 µM (≈ 0.78 µg/mL) was the least that counted as inhibitory in data set [1] (MIC). Moreover, in [5], the “growth inhibition (GI)” value was “Active”. Also, the inhibition at 72 h, 50 µM in [6] amounted to 12.1%. Further, the inhibition in [7] stood at 73.2%.
